Experiment [1] has as its system RPT. Put plainly: Induction of Mitochondrial biogenesis in rabbit RPT cells at 10 to 3000 nM after 24 hrs by FCCP-OCR assay relative to control. In kind it is functional, cell-based. As to conditions: Oryctolagus cuniculus. In a few lines:
(§1)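 Primary cultures of rabbit renal proximal tubule cells, grown under improved conditions favouring aerobic respiration, were exposed to compound (10–3,000 nM) for 24 h. FCCP-uncoupled oxygen consumption rate was then read on a Seahorse XF-96. Plates included vehicle (DMSO <0.5%), SRT1720 10 μM positive control and blanks. Results are expressed as a ratio or percent fold change versus DMSO, mean ± s.e.m., N=4. A ratio >1.15 was classed as MB.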

The test system of experiment [2] is RPT. Put plainly: Induction of Mitochondrial biogenesis in rabbit RPT cells after 24 hrs by FCCP-OCR assay relative to control. As to conditions: Oryctolagus cuniculus. In kind it is functional, cell-based. The method in brief:
as §1

Experiment [3] has as its target Beta-2 adrenergic receptor (Homo sapiens, UniProt P07550). Briefly: Binding affinity to beta-2 adrenergic receptor (unknown origin) at 1 to 10000 nM.

pKd: −log10 of the molar value. Activity calls are given as the source filed them. The rule behind the calls is not given here.

Sequence of Beta-2 adrenergic receptor (P07550 whole entry): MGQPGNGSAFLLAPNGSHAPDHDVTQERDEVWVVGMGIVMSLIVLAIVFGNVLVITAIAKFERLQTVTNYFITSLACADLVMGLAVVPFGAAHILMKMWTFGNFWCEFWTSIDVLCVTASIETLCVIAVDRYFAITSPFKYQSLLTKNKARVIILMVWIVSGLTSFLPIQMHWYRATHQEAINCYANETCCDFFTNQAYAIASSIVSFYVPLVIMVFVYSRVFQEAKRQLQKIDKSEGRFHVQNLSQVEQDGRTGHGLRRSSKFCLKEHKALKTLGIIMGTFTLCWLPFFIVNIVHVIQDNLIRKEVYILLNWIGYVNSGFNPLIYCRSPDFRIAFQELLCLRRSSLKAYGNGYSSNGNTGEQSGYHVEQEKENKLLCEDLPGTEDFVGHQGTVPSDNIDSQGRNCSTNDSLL

Consider `CC(C)(C)NCC(O)c1cc(Cl)c(N)c(Cl)c1` (stereo unspecified), for which the result in the experiment with RPT [1] was inactive.

For `CC(C)(C)NCC(O)c1cc(O)cc(O)c1` (stereo unspecified), the result with RPT [2] was Active.

Turning to `CC(C)NCC(O)c1ccc(O)c(O)c1` (stereo unspecified), in the experiment with RPT [1], the result was inactive.

Turning to `CC(Cc1ccc(O)cc1)NCC(O)c1cc(O)cc(O)c1` (stereo unspecified), in the experiment on RPT [1], the result was Active.

Turning to `CNCCC(Oc1ccccc1OC)c1ccccc1` (stereo unspecified), the result with RPT [1] was Active.

As for `CNCC[C@@H](Oc1ccccc1C)c1ccccc1`, the outcome with RPT [1] was Active.

As a reminder, the pKd is the negative decadic logarithm of the Kd, by convention in mol/L. Read a low pKd as a high Kd. Compound `C[C@@H](NCCc1ccc(O)cc1)[C@@H](O)c1ccc(O)cc1` (relative stereo) [rel-RITODRINE] showed a pKd in experiment [3] of 9.30. For the same compound, the outcome with RPT [2] was Active.

Consider `CCC(NC1CCCC1)C(O)c1ccc(O)c(O)c1` (stereo unspecified) [CYCLOPENTYLBUTANEPHARINE], for which, in experiment [3], the pKd was 8.00. In the experiment with RPT [2], the result was Active.

Compound `CCC(NC(C)C)C(O)c1ccc(O)c(O)c1` (stereo unspecified) [ISOETHARINE] showed a negative logarithm of the Kd (pKd) in experiment [3] of 6.00. Also, the outcome in the experiment on RPT [1] was inactive.

Compound `CC(C)NCC(O)c1cc(O)cc(O)c1` (stereo unspecified) [METAPROTERENOL] gave a pKd in experiment [3] of 6.30. In the experiment with RPT [2], the result was Active.

In experiment [3], `CCC(NC(C)C)C(O)c1ccc(O)c2[nH]c(=O)ccc12` (stereo unspecified) [PROCATEROL] had a pKd of 7.10. In the experiment with RPT [1], the result was Active.

The record behind these values is ChEMBL document CHEMBL2424620, “β2-Adrenoceptor agonists in the regulation of mitochondrial biogenesis” (Bioorg Med Chem Lett, 2013).
